Assay results as given in ChEMBL document CHEMBL1268887, “2-Hexadecynoic acid inhibits plasmodial FAS-II enzymes and arrests erythrocytic and liver stage Plasmodium infections” (Bioorg Med Chem, 2010).
In brackets after ≈: the same amount, converted by molar mass.

Key:
[1] = target: T1, Fatty acid synthase (Plasmodium falciparum, UniProt Q965D7); experiment: Inhibition of Plasmodium falciparum FabZ by spectrophotometric analysis
T1 sequence (Q965D7 whole entry): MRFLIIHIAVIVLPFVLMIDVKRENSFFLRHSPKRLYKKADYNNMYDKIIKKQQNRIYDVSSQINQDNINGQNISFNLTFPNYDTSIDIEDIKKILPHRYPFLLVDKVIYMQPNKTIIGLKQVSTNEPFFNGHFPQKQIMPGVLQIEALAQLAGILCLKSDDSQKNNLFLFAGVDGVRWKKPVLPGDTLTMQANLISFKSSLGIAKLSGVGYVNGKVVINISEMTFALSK
Procedure, shortened: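 Recombinant PfFabZ (0.5 μg) with 25 μM crotonoyl-CoA in 20 mM HEPES pH 7.4, 150 mM NaCl; DMSO at most 1% final. Read at 263 nm for 2 min, with epigallocatechin gallate as reference. IC50 came from plotted dose-response curves.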

[2] = test system: Plasmodium yoelii; experiment: Antimalarial activity against liver stages of Plasmodium yoelii expressing GFP infected in human HepG2:CD81 cells after 43 hrs by immunofluorescence analysis; assay type: functional, organism-based
Procedure, shortened: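 P. yoelii sporozoite-infected subconfluent HepG2:CD81 cells were kept at 37 °C in 5% CO2 and exposed to compound at up to 25 μg/ml in complete medium. After 43 h they were formalin-fixed and stained with anti-Plasmodium HSP70 mouse mAb plus rabbit anti-UIS4 or anti-FabI. About 20–25 parasites per treatment were sized at 20X against DMSO controls. The normalized reduction was used for IC50 estimation.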

[3] = test system: Plasmodium yoelii; experiment: Antimalarial activity against liver stages of Plasmodium yoelii expressing GFP infected in human HepG2:CD81 cells after 43 hrs by flow cytometry; assay type: functional, organism-based
Procedure, shortened: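 HepG2:CD81 cells seeded on attachment matrix in DMEM/F12 with FBS, infected next day with 50,000 PyGFP sporozoites dissected from mosquitoes 14 days post blood meal. Compound added 2 h later from 10 mM DMSO stocks, tested at 10 to 100 μM, medium changed at 24 h, grown a further 43 h at 37 °C. GFP-positive cells counted by flow cytometry with 7-AAD; atovaquone as positive control.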

[4] = test system: Plasmodium falciparum; experiment: Selectivity ratio of IC50 for Plasmodium falciparum FabG to IC50 for Plasmodium falciparum FabI
[5] = target: T2, 3-oxoacyl-acyl-carrier protein reductase (Plasmodium falciparum, UniProt Q965D6); experiment: Inhibition of Plasmodium falciparum FabG by spectrophotometric analysis
T2 sequence (Q965D6 whole entry): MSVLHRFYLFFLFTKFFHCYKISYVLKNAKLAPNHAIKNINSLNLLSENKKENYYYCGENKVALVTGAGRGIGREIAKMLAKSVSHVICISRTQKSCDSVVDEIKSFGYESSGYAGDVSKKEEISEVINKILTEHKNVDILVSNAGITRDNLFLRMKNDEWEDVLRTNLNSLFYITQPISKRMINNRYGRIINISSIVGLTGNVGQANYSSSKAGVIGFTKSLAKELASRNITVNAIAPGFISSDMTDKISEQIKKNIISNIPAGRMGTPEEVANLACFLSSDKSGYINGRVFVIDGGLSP
Procedure, shortened: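 Recombinant PfFabG assayed in 20 mM HEPES pH 7.4, 150 mM NaCl, with NADPH cofactor and acetoacetyl-CoA substrate; DMSO at most 1% final. IC50 came from plotted dose-response curves.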

[6] = test system: Plasmodium falciparum; experiment: Antimalarial activity against erythrocytic stages of chloroquine and pyrimethamine-resistant Plasmodium falciparum K1 assessed as [3H]hypoxanthine incorporation after 48 hrs by liquid scintillation counting; assay type: functional, organism-based
Procedure, shortened: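 K1 parasites in RPMI 1640 with 5% Albumax, no hypoxanthine, given serial dilutions; 48 h at 37 °C under reduced oxygen, then 0.5 μCi [3H]-hypoxanthine added for a further 24 h. Harvested on glass-fibre filters and counted. Counts per well expressed as percentage of untreated controls; IC50 read from plotted dose-response curves. Chloroquine as standard.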

[7] = test system: L6; experiment: Cytotoxicity against rat L6 cells after 72 hrs by microplate fluorometric analysis; assay type: cell-based; details: L6, 72 h
[8] = test system: Trypanosoma brucei rhodesiense; experiment: Trypanocidal activity against bloodstream form of Trypanosoma brucei rhodesiense STIB 900 after 72 hrs; assay type: functional, organism-based; details: STIB 900, 72 h
[9] = test system: Leishmania donovani; experiment: Leishmanicidal activity against axenic amastigotes of Leishmania donovani MHOM/ET/67/L82 after 72 hrs; assay type: functional, organism-based; details: MHOM/ET/67/L82, 72 h
[10] = test system: Trypanosoma cruzi; experiment: Trypanocidal activity against intracellular amastigotes of Trypanosoma cruzi Tulahuen C2C4 expressing LacZ gene infected in rat L6 cells after 96 hrs; assay type: functional, organism-based; details: Tulahuen C2C4, L6, 96 h
[11] = target: T3, Enoyl-acyl-carrier protein reductase (Plasmodium falciparum, UniProt Q965D5); experiment: Inhibition of Plasmodium falciparum FabI by spectrophotometric analysis
T3 sequence (Q965D5 whole entry): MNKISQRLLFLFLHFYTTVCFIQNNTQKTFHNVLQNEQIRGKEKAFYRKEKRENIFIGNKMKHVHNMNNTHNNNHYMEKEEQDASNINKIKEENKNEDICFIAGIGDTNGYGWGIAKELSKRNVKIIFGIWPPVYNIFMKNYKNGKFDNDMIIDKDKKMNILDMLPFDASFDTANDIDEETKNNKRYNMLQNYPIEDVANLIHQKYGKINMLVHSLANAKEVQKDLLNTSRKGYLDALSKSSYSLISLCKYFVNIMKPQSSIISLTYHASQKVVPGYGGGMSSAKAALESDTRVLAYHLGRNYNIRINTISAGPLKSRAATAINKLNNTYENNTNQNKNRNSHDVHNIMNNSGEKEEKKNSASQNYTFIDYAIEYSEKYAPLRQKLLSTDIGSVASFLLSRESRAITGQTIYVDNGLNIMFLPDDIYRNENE

[12] = test system: Plasmodium falciparum; experiment: Selectivity ratio of IC50 for Plasmodium falciparum FabG to IC50 for Plasmodium falciparum FabZ

| Compound | IC50 [1] [µM] | IC50 [2] [µg/mL] | IC50 [3] [µg/mL] | Ratio IC50 [4] | IC50 [5] [µM] | IC50 [6] [µg/mL] | IC50 [7] [µg/mL] | IC50 [8] [µg/mL] | IC50 [9] [µg/mL] | IC50 [10] [µg/mL] | IC50 [11] [µM] | Ratio IC50 [12] |
| --- | --- | --- | --- | --- | --- | --- | --- | --- | --- | --- | --- | --- |
| O=C(O[C@@H]1Cc2c(O)cc(O)cc2O[C@@H]1c1cc(O)c(O)c(O)c1)c1cc(O)c(O)c(O)c1 [EPIGALOCATECHIN GALLATE] | 0.0654 | – | – | – | – | – | – | – | – | – | – | – |
| O=C1C(O)=C([C@H]2CC[C@H](c3ccc(Cl)cc3)CC2)C(=O)c2ccccc21 [ATOVAQUONE] | – | 0.00037 (≈ 0.00101 µM) | 0.0025 (≈ 0.00681 µM) | – | – | – | – | – | – | – | – | – |
| CCCCCCCCCC#CCCCCC(=O)O | 47.5 | > 25 | > 25 | 10 | > 396 | 22.5 (≈ 89.1 µM) | 30.3 (≈ 120 µM) | 31.7 (≈ 126 µM) | 9.8 (≈ 38.8 µM) | > 30 | 14.3 | 50 |
| COc1cc([C@@H]2c3cc4c(cc3[C@H](O)[C@H]3COC(=O)[C@H]23)OCO4)cc(OC)c1OC [PODOFILOX] | – | – | – | – | – | – | 0.004 (≈ 0.00965 µM) | – | – | – | – | – |
| CCCCCCC#CCCCCCCCC(=O)O | 49.5 | > 25 | > 25 | 10 | > 396 | – | 80.8 (≈ 320 µM) | 3.7 (≈ 14.7 µM) | 4.1 (≈ 16.2 µM) | > 30 | 11.1 | 50 |
| CCCCCCCCCCC#CCCCC(=O)O | 55.5 | > 25 | > 25 | 10 | > 396 | 6.6 (≈ 26.1 µM) | > 90 | 25.5 (≈ 101 µM) | 13.4 (≈ 53.1 µM) | > 30 | 12.3 | 50 |
| CCCCCCCCCCCCCCCC(=O)O [PALMITIC ACID] | > 390 | > 25 | > 25 | – | > 390 | 3.8 (≈ 14.8 µM) | 52.7 (≈ 206 µM) | 30.4 (≈ 119 µM) | 14.5 (≈ 56.5 µM) | > 30 | > 390 | – |
| O=C(Cn1ccnc1[N+](=O)[O-])NCc1ccccc1 [BENZNIDAZOLE] | – | – | – | – | – | – | – | – | – | 0.489 (≈ 1.88 µM) | – | – |
| CCCCCCCCCCCCCCCCOP(=O)([O-])OCC[N+](C)(C)C [MILTEFOSINE] | – | – | – | – | – | – | – | – | 0.26 (≈ 0.638 µM) | – | – | – |
